In ChEMBL document CHEMBL3351423, “2-Phenylaminonaphthoquinones and related compounds: synthesis, trypanocidal and cytotoxic activities” (Bioorg Med Chem, 2014):

Assays:
[1] = tested on: Trypanosoma cruzi; assay: Trypanocidal activity against epimastigote stage of Trypanosoma cruzi assessed as cell viability after 24 hrs by MTT assay
[2] = tested on: Vero; assay: Cytotoxicity against african green monkey Vero cells by MTT assay; format: cell-based; conditions: Chlorocebus sabaeus
Procedure, shortened: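 Vero cells in RPMI 1640 without phenol red, with compound added from DMSO (final below 0.25% v/v). Read by MTT (5 mg/mL) plus 0.22 mg/mL phenazine methosulfate for 4 h at 37 °C, formazan dissolved in 10% SDS/0.01 M HCl overnight, OD at 570 nm. IC50 from four-parameter nonlinear fit; at least three experiments, triplicate cultures.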

[3] = Antiproliferative activity against human dermal fibroblast cells after 72 hrs; format: cell-based
Procedure, shortened: (§1)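 Cells grown in DMEM with 10% FCS, penicillin/streptomycin and 1 mM glutamine. Seeded at 3 × 10³ cells/well and allowed to attach for 24 h at 37 °C in 5% CO₂. Exposed continuously for 72 h to four serial dilutions (12.5 to 100 µM), in triplicate; final DMSO 0.1%, DMSO-only controls. Read by sulforhodamine B after TCA fixation, with doxorubicin as reference.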

[4] = Antiproliferative activity against human PC3 cells after 72 hrs; format: functional, cell-based; conditions: PC-3, 72 h
Procedure, shortened: as §1

[5] = tested on: MCF7; assay: Antiproliferative activity against human MCF7 cells after 72 hrs; format: functional, cell-based; conditions: MCF7, 72 h
Procedure, shortened: as §1

[6] = tested on: MDA-MB-231; assay: Antiproliferative activity against human MDA-MB-231 cells after 72 hrs; format: functional, cell-based; conditions: MDA-MB-231, 72 h
Procedure, shortened: as §1

[7] = tested on: MCF7; assay: Selectivity index, ratio of IC50 for human dermal fibroblast cells to IC50 for human MCF7 cells; format: functional
Procedure, shortened: (§2)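 Selectivity index calculated as IC50 in non-tumoral dermal human fibroblasts divided by IC50 in the cancer line. Both IC50s come from a 72 h sulforhodamine B growth assay with four dilutions (12.5–100 µM) in triplicate.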

[8] = tested on: Fibroblast; assay: Selectivity index, ratio of IC50 for human dermal fibroblast cells to IC50 for human PC3 cells; format: functional
Procedure, shortened: as §2

[9] = Selectivity index, ratio of CC50 for african green monkey Vero cells to IC50 for epimastigote stage of Trypanosoma cruzi; format: functional
Procedure, shortened: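 Selectivity index taken as Vero IC50 divided by epimastigote IC50. Both values are from MTT viability assays, with Vero cells read at 37 °C and epimastigotes at 28 °C.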

[10] = tested on: Trypanosoma cruzi; assay: Trypanocidal activity against trypomastigote form of Trypanosoma cruzi infected in african green monkey Vero cells assessed as cell viability after 5 to 7 days by MTT assay; format: functional
[11] = tested on: Fibroblast; assay: Selectivity index, ratio of IC50 for human dermal fibroblast cells to IC50 for human MDA-MB-231 cells; format: functional
Procedure, shortened: as §2

Row | SMILES | IC50 [1] [µM] | IC50 [2] [µM] | IC50 [3] [µM] | IC50 [4] [µM] | IC50 [5] [µM] | IC50 [6] [µM] | Selectivity Index [7] | Selectivity Index [8] | Selectivity Index [9] | inhibition (INH) [10] [%] | Selectivity Index [11]
1 | O=C1C=C(Nc2ccc(O)cc2)C(=O)c2ccccc21 | > 25 | > 25 |  |  |  |  |  |  |  |  | 
2 | COc1ccc(NC2=CC(=O)c3ccccc3C2=O)cc1 | > 25 | > 25 | 65.4 | 35.4 | > 100 | > 100 |  |  |  |  | 
3 | COc1ccc(OC)c(NC2=CC(=O)c3ccccc3C2=O)c1 | 23.3 | > 50 | > 100 | 1.03 | 0.21 | 87.5 | >480 | >97 |  |  | 
4 | COc1ccc(OC)c(NC2=C(Cl)C(=O)c3ccccc3C2=O)c1 | > 100 | > 100 |  |  |  |  |  |  |  |  | 
5 | O=C1C=C(Nc2ccc3ccccc3c2)C(=O)c2ccccc21 | 9.02 | 6.97 |  |  |  |  |  |  | 0.77 | 86.02 | 
6 | O=C1C(O)=C(c2ccccc2[N+](=O)[O-])C(=O)c2ccccc21 | > 100 | > 100 |  |  |  |  |  |  |  |  | 
7 | COc1ccccc1NC1=CC(=O)c2ccccc2C1=O | 3.49 | > 25 | > 100 | > 100 | > 100 | > 100 |  |  |  | 18.78 | 
8 | COc1cccc(NC2=CC(=O)c3ccccc3C2=O)c1 | > 25 | > 25 | > 100 | > 100 | > 100 | > 100 |  |  |  |  | 
9 | COc1ccc(NC2=CC(=O)c3ccccc3C2=O)cc1OC | 25 | > 25 | > 100 | 10.4 | 22.2 | 10.2 |  |  |  |  | 
10 | COc1ccc(NC2=CC(=O)c3ccccc3C2=O)c(OC)c1 | > 25 | > 25 | > 100 | 60 | > 100 | > 100 |  |  |  |  | 
11 | CCCCCCOc1ccc(NC2=CC(=O)c3ccccc3C2=O)cc1 | 1.72 | 27 | > 100 | 27.9 | > 100 | > 100 |  |  | 16 | 69.63 | 
12 | Cc1ccc(NC2=CC(=O)c3ccccc3C2=O)c(C)c1 | > 25 | > 25 |  |  |  |  |  |  |  |  | 
13 | CCCCCCOc1ccc(NC2=C(Cl)C(=O)c3ccccc3C2=O)cc1 | 6.04 | 196 | > 100 | > 100 | > 100 | > 100 |  |  | 32 | 46.3 | 
14 | O=C1C=C(Nc2cccc3ccccc23)C(=O)c2ccccc21 | 15.9 | > 25 |  |  |  |  |  |  |  | 59.67 | 
15 | COc1cccc2c3c([nH]c12)C(=O)c1ccccc1C3=O | 20.9 | 21.7 | > 100 | > 100 | > 100 | > 100 |  |  | 0.95 | 12.21 | 
16 | COc1ccc2c3c([nH]c2c1)C(=O)c1ccccc1C3=O | > 25 | > 25 |  |  |  |  |  |  |  |  | 

Row | SMILES | IC50 [1] [µM] | IC50 [2] [µM] | IC50 [3] [µM] | IC50 [4] [µM] | IC50 [5] [µM] | IC50 [6] [µM] | Selectivity Index [7] | Selectivity Index [8] | Selectivity Index [9] | inhibition (INH) [10] [%] | Selectivity Index [11]
17 | COc1ccc2[nH]c3c(c2c1)C(=O)c1ccccc1C3=O | > 50 | > 50 | > 100 | > 100 | > 100 | > 100 |  |  |  |  | 
18 | COc1ccc(OC)c2c3c([nH]c12)C(=O)c1ccccc1C3=O | > 100 | > 100 |  |  |  |  |  |  |  |  | 
19 | CCCCCCOc1ccc2[nH]c3c(c2c1)C(=O)c1ccccc1C3=O | > 100 | > 100 |  |  |  |  |  |  |  |  | 
20 | COc1cc2c(cc1OC)C(=O)c1c([nH]c3cc(OC)c(OC)cc13)C2=O | > 100 | > 100 |  |  |  |  |  |  |  |  | 
21 | COc1ccc2c(c1)c1c(n2C)C(=O)c2ccccc2C1=O | > 25 | > 25 | > 100 | > 100 | > 100 | > 100 |  |  |  |  | 
22 | COc1cc2c3c(n(C)c2cc1OC)C(=O)c1ccccc1C3=O | > 100 | > 100 | > 100 | > 100 | > 100 | > 100 |  |  |  |  | 
23 | COc1ccc(OC)c(NC2=CC(=O)c3ncccc3C2=O)c1 | 2.45 | 15.4 | 22.5 | 0.53 | 0.12 | 8.8 | 188 | 42 | 6.3 | 32.62 | 
24 | O=C1C(Cl)=C(Nc2cccnc2)C(=O)c2ccccc21 | > 100 | > 100 |  |  |  |  |  |  |  |  | 
25 | Cc1cnc2c(c1)C(=O)C=C(Nc1ccccc1)C2=O | 5.79 | 16.2 |  |  |  |  |  |  | 2.7 | 58.2 | 
26 | COc1ccc(OC)c(NC2=CC(=O)C3=C(OC(C)(C)C3)C2=O)c1 | 12.3 | 15.5 |  |  |  |  |  |  | 1.3 | 7.5 | 
27 | Cn1ncc2c1C(=O)C1=C(CC(C)(C)O1)C2=O | 2.53 | 13.4 |  |  |  |  |  |  | 5.3 | 38.57 | 
28 | COc1cc2c(cc1OC)C(=O)C(c1cc(OC)c(OC)cc1[N+](=O)[O-])=C(O)C2=O | > 100 | > 100 |  |  |  |  |  |  |  |  | 
29 | O=C1C=C(Nc2ccccc2)C(=O)c2ccccc21 | > 25 | > 10 |  |  |  |  |  |  |  |  | 
30 | O=C1c2ccccc2C(=O)c2c1[nH]c1ccccc21 [BENZOCARBAZOLEDIONE] | > 10 | > 10 |  |  |  |  |  |  |  |  | 
31 | COc1cccc2c1C(=O)c1c(O)c3c(c(O)c1C2=O)C[C@@](O)(C(=O)CO)C[C@@H]3O[C@H]1C[C@H](N)[C@H](O)[C@H](C)O1 [DOXORUBICIN] |  |  | 7.86 | 0.54 | 0.32 | 0.31 | 25 | 15 |  |  | 25
32 | CC1CS(=O)(=O)CCN1/N=C/c1ccc([N+](=O)[O-])o1 (stereo not given) [NIFURTIMOX] | 21.1 | 411 |  |  |  |  |  |  | 20 | 42.62 | 
